Measured values: ChEMBL document CHEMBL1154610, “Discovery and preclinical evaluation of [4-[[1-(3-fluorophenyl)methyl]-1H-indazol-5-ylamino]-5-methylpyrrolo[2,1-f][1,2,4]triazin-6-yl]carbamic acid, (3S)-3-morpholinylmethyl ester (BMS-599626), a selective and orally efficacious inhibitor of human epidermal growth factor receptor 1 and 2 kinases” (J Med Chem, 2009)
pIC50: −log10 of the molar value. The source made the active and inactive calls. No cut-off for these calls is given here.

Assays:
[1] = Cmax in mouse at 120 mg/kg, po; format: ADME, organism-based; set-up: dose 120 mg/kg, route oral; settings: in vivo
[2] = Tmax in mouse at 120 mg/kg, po; format: ADME, organism-based; set-up: dose 120 mg/kg, route oral; settings: in vivo
Summary of the method: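 Mouse PK, average of three animals. Solution formulation in PG/Tween80/water (40:10:50), given orally at 120 mg/kg or iv at 25 mg/kg. Tmax taken from the oral arm; Vss taken from the iv arm.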

[3] = AUC (0 to 24 hrs) in mouse at 120 mg/kg, po; format: ADME, organism-based; set-up: time < 24 hr, dose 120 mg/kg, route oral; settings: plasma
Summary of the method: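 Mice were dosed orally at 120 mg/kg as a solution in PG/Tween80/water (40:10:50).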

[4] = Half life in mouse plasma at 120 mg/kg, po; format: ADME, organism-based; set-up: dose 120 mg/kg, route oral
[5] = Mean residence time in mouse at 25 mg/kg, iv; format: ADME, organism-based; set-up: dose 25 mg/kg, route intravenous; settings: in vivo
[6] = Clearance in mouse at 25 mg/kg, iv; format: ADME, organism-based; set-up: dose 25 mg/kg, route intravenous; settings: in vivo
[7] = Oral bioavailability in mouse at 120 mg/kg; format: ADME, organism-based; settings: in vivo
[8] = Tmax in rat at 10 mg/kg, po; format: ADME, organism-based; set-up: dose 10 mg/kg, route oral; settings: in vivo
Summary of the method: (§1)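 Rat PK, average of three animals. Solution formulation in PEG400/Tween80/water (50:0.1:50), given orally at 10 mg/kg or iv at 2.5 mg/kg. Tmax comes from oral dosing; Vss comes from iv dosing.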

[9] = AUC (0 to 24 hrs) in rat at 10 mg/kg, po; format: ADME, organism-based; set-up: time < 24 hr, dose 10 mg/kg, route oral; settings: plasma
[10] = Mean residence time in rat at 2.5 mg/kg, iv; format: ADME, organism-based; set-up: dose 2.5 mg/kg, route intravenous; settings: in vivo
[11] = Volume of distribution at steady state in rat at 2.5 mg/kg, iv; format: ADME, organism-based; set-up: dose 2.5 mg/kg, route intravenous; settings: in vivo, read-out: Vdss; summary of the method: as §1
[12] = Tmax in dog at 25 mg/kg, po; format: ADME, organism-based, Canis lupus familiaris; set-up: dose 25 mg/kg, route oral; settings: in vivo
Summary of the method: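 Dog PK, average of two animals. Compound dosed as a PEG400/Tween80/water (50:0.1:50) solution, orally at 25 mg/kg and iv at 1.5 mg/kg. Oral data give Tmax; iv data give Vss.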

[13] = Cmax in cynomolgus monkey at 5 mg/kg, po; format: ADME, organism-based, Macaca fascicularis; set-up: dose 5 mg/kg, route oral; settings: in vivo
[14] = Tmax in cynomolgus monkey at 5 mg/kg, po; format: ADME, organism-based, Macaca fascicularis; set-up: dose 5 mg/kg, route oral; settings: in vivo
Summary of the method: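 Monkey PK, mean of two animals. Compound given as a solution in PEG400/Tween80/water (50:0.1:50), 5 mg/kg both orally and iv. Tmax from the oral route; steady-state volume of distribution from the iv route.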

[15] = Half life in cynomolgus monkey plasma at 5 mg/kg, po; format: ADME, organism-based, Macaca fascicularis; set-up: dose 5 mg/kg, route oral
[16] = Mean residence time in cynomolgus monkey at 5 mg/kg, iv; format: ADME, organism-based, Macaca fascicularis; set-up: dose 5 mg/kg, route intravenous; settings: in vivo
[17] = Clearance in cynomolgus monkey at 5 mg/kg, iv; format: ADME, organism-based, Macaca fascicularis; set-up: dose 5 mg/kg, route intravenous; settings: in vivo
[18] = test system: L2987; experiment: Antitumor activity against human L2987 cells xenografted in athymic mouse at 60 mg/kg, po qd for 14 days; format: functional; settings: L2987, 336 h, read-out: TGI
Summary of the method: (§2)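 Xenograft-bearing mice dosed orally once daily in propylene glycol/Tween80/water (40:10:50). TGI taken as percent tumor growth inhibition during treatment; significance from mean tumor weight at end of treatment; body weight loss and morbidity monitored.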

[19] = Antitumor activity against human GEO cells xenografted in athymic mouse at 60 mg/kg, po qd for 14 days; format: functional; settings: 336 h, read-out: TGI; summary of the method: as §2
[20] = Antitumor activity against human GEO cells xenografted in athymic mouse at 120 mg/kg, po qd for 14 days; format: functional; settings: 336 h, read-out: TGI; summary of the method: as §2
[21] = Antitumor activity against human GEO cells xenografted in athymic mouse at 180 mg/kg, po qd for 14 days; format: functional; settings: 336 h, read-out: TGI; summary of the method: as §2
[22] = species: Mus musculus; experiment: Toxicity in athymic mouse bearing human tumor cells assessed as weight loss; format: organism-based
Summary of the method: (§3)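 Mice carried human tumor xenografts (L2987, GEO, KPL4, N87) and were dosed orally once daily in propylene glycol/Tween80/water (40:10:50), with a q.d. × 21 schedule given. The L2987 dose levels included 30, 60 and 180 mg/kg. Toxicity was monitored during treatment as significant weight loss or morbidity.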

[23] = species: Mus musculus; experiment: Toxicity in athymic mouse bearing human tumor cells assessed as mortality; format: organism-based; summary of the method: as §3
[24] = target: Cytochrome P450 2C9 (Homo sapiens, UniProt P11712); experiment: Inhibition of human CYP2C9; format: ADME
[25] = target: Cytochrome P450 2C19 (Homo sapiens, UniProt P33261); experiment: Inhibition of human CYP2C19; format: ADME
[26] = target: Cytochrome P450 2D6 (Homo sapiens, UniProt P10635); experiment: Inhibition of human CYP2D6; format: ADME
[27] = Protein binding in rat plasma at 10 uM by equilibrium dialysis; format: ADME, cell-free; settings: read-out: PPB (converted)
[28] = Protein binding in dog plasma at 10 uM by equilibrium dialysis; format: ADME, cell-free, Canis lupus familiaris; settings: read-out: PPB (converted)
[29] = Protein binding in cynomolgus monkey plasma at 10 uM by equilibrium dialysis; format: ADME, cell-free, Macaca fascicularis; settings: read-out: PPB (converted)
[30] = target: Voltage-gated inwardly rectifying potassium channel KCNH2 (Homo sapiens, UniProt Q12809); experiment: Inhibition of human ERG expressed in HEK cells; format: cell-based, HEK293
[31] = target: T1, Epidermal growth factor receptor and ErbB2 (HER1 and HER2) (Homo sapiens) (UniProt P04626+P00533); experiment: Inhibition of HER1/HER2 phosphorylation in human N87 cells by Western blot; format: cell-based; settings: NCI-N87
[32] = target: T1, Epidermal growth factor receptor and ErbB2 (HER1 and HER2) (Homo sapiens); experiment: Inhibition of HER1/HER2-mediated AKT phosphorylation in human GEO cells by Western blot; format: cell-based
[33] = target: T1, Epidermal growth factor receptor and ErbB2 (HER1 and HER2) (Homo sapiens); experiment: Inhibition of HER1/HER2-mediated MAPK phosphorylation in human GEO cells by Western blot; format: cell-based
[34] = target: T1, Epidermal growth factor receptor and ErbB2 (HER1 and HER2) (Homo sapiens); experiment: Inhibition of epidermal growth factor-induced HER1/HER2 heterodimer formation in human AU565 cells at 1 uM by immunoprecipitation; format: cell-based
[35] = test system: L2987; experiment: Antitumor activity against human L2987 cells xenografted in athymic mouse at 30 mg/kg, po qd for 14 days; format: functional; settings: L2987, 336 h, read-out: TGI; summary of the method: as §2

Chain of Cytochrome P450 2D6 (P10635 whole entry): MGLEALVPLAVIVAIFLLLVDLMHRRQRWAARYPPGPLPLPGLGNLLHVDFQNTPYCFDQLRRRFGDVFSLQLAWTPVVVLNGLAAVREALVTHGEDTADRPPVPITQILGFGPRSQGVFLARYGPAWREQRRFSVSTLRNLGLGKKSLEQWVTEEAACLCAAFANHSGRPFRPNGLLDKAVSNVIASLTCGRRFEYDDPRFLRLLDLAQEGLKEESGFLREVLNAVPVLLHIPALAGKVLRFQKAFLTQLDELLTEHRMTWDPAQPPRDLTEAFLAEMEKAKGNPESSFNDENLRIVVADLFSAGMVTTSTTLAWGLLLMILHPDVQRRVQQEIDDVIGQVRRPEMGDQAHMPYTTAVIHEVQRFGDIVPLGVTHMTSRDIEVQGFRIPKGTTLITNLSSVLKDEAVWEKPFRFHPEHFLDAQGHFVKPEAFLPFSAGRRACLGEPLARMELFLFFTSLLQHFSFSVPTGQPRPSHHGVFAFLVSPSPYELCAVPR
Chain of Cytochrome P450 2C9 (P11712 whole entry): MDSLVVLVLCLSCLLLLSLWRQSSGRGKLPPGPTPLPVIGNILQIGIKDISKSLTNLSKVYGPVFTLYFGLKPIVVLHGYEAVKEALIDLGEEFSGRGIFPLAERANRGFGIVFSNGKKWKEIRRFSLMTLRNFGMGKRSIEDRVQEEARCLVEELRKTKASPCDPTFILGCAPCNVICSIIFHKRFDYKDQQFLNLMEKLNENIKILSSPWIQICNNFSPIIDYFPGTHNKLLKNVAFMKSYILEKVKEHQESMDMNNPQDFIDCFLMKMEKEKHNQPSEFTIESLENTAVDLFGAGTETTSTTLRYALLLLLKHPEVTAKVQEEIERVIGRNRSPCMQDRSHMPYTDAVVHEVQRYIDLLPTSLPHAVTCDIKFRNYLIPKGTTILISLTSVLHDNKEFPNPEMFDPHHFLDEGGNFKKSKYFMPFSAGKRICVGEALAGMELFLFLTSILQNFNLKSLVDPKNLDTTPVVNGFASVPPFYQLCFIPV
Chain of Cytochrome P450 2C19 (P33261 whole entry): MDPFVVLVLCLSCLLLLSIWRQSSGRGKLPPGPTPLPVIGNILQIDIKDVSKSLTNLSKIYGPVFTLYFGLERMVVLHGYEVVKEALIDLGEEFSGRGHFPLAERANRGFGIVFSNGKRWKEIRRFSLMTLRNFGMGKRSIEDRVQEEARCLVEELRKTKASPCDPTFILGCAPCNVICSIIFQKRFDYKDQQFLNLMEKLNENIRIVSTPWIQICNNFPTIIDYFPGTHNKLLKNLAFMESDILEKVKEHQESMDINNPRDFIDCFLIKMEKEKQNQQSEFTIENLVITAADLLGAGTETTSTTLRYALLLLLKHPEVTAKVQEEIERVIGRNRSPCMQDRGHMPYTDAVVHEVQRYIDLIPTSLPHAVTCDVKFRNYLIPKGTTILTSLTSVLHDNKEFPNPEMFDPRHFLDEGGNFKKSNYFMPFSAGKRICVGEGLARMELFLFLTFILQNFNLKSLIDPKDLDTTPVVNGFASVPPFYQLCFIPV
Chain of Voltage-gated inwardly rectifying potassium channel KCNH2 (Q12809 whole entry): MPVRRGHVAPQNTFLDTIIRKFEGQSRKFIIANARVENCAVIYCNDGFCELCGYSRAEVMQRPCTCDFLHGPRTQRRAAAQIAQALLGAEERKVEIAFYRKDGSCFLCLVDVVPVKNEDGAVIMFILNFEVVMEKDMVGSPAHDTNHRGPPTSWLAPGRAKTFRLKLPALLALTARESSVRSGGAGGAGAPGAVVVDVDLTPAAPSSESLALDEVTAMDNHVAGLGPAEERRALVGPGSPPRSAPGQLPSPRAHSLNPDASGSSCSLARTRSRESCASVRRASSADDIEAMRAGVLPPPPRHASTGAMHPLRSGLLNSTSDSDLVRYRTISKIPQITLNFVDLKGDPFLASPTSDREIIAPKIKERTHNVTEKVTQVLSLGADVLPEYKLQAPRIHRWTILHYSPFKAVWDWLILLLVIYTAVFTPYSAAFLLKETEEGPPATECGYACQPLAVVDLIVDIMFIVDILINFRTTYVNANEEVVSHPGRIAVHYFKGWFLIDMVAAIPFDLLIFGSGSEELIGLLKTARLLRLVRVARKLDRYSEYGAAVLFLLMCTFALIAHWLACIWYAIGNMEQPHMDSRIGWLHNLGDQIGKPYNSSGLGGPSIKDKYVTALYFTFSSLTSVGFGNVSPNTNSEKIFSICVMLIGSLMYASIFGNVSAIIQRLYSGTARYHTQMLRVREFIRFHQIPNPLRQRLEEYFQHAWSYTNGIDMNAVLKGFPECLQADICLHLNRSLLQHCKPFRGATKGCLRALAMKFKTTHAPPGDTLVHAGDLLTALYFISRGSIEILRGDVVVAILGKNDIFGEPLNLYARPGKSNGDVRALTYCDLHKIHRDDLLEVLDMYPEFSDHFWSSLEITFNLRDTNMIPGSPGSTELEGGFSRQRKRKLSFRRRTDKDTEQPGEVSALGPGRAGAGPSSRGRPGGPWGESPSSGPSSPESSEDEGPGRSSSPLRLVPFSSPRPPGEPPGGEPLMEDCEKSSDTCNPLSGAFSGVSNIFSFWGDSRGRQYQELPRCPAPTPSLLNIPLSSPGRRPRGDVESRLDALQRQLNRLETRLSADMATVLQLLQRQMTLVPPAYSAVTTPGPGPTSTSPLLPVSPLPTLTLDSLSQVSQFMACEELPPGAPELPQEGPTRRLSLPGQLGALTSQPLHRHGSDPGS

Question: Which Cmax [1] does the source give for Cc1c(NC(=O)OC[C@@H]2COCCN2)cn2ncnc(Nc3ccc4c(cnn4Cc4cccc(F)c4)c3)c12 [AC-480] here?
Answer: 18 µM

Question: What about the Tmax [2] of the same compound?
Answer: 1 h

Question: And the AUC(0-t) at 24 h [3]?
Answer: 147 µM·h

Question: And the half-life [4]?
Answer: 2.7 h

Question: And the MRT [5]?
Answer: 3.7 h

Question: What about the clearance [6] of the same compound?
Answer: 21.3 mL/min/kg

Question: What about the bioavailability [7] of the same compound?
Answer: 83%

Question: What about the Tmax [8] of the same compound?
Answer: 0.7 h

Question: And the AUC(0-t) at 24 h [9]?
Answer: 2.9 µM·h

Question: What about the MRT [10] of the same compound?
Answer: 2.8 h

Question: What about the Vd [11] of the same compound?
Answer: 5.7 L/kg

Question: What about the Tmax [12] of the same compound?
Answer: 2.3 h

Question: And the Cmax [13]?
Answer: 0.5 µM

Question: What about the Tmax [14] of the same compound?
Answer: 1.5 h

Question: What about the half-life [15] of the same compound?
Answer: 5.7 h

Question: What about the MRT [16] of the same compound?
Answer: 6.4 h

Question: And the clearance [17]?
Answer: 10.5 mL/min/kg

Question: What about the inhibition in vivo at 60 mg/kg [18] of the same compound?
Answer: 58%

Question: And the inhibition in vivo at 60 mg/kg [19]?
Answer: 39%

Question: And the inhibition in vivo at 120 mg/kg [20]?
Answer: 95%

Question: What about the inhibition in vivo at 180 mg/kg [21] of the same compound?
Answer: 88%

Question: And the Activity [22]?
Answer: Non-toxic

Question: What about the Activity [23] of the same compound?
Answer: Non-toxic

Question: And the pIC50 [24]?
Answer: 4.92

Question: What about the pIC50 [25] of the same compound?
Answer: 5.00

Question: What about the pIC50 [26] of the same compound?
Answer: < 4.40

Question: What about the fraction unbound at 10 µM [27] of the same compound?
Answer: 0.029

Question: What about the fraction unbound at 10 µM [28] of the same compound?
Answer: 0.029

Question: And the fraction unbound at 10 µM [29]?
Answer: 0.031

Question: What about the pIC50 [30] of the same compound?
Answer: 5.40

Question: What about the inhibition [31] of the same compound?
Answer: Dose-dependent effect

Question: What about the inhibition [32] of the same compound?
Answer: Dose-dependent effect

Question: And the inhibition [33]?
Answer: Dose-dependent effect

Question: What about the inhibition [34] of the same compound?
Answer: Active

Question: And the inhibition in vivo at 30 mg/kg [35]?
Answer: < 50%
